Data taken from ChEMBL document CHEMBL4304754, “Development of α-GalCer Analogues with an α-Fluorocarbonyl Moiety as Th2-Selective Ligands of CD1d” (ACS Med Chem Lett, 2019).
The source made the active and inactive calls. The rule behind the calls is not given here.

Columns and labels:
[1] = molecular target: T1, Antigen-presenting glycoprotein CD1d (Mus musculus) (UniProt P11609+P11610); test: Covalent binding affinity to mouse CD1d at 5 equivalent incubated in DBPS buffer without tween 20 for 3 hrs by MALDI-TOF analysis; type: protein assay
Outline: (§1)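 Samples of CD1d protein incubated with each ligand were analysed by MALDI-TOF mass spectrometry. The aim was to detect covalent conjugates formed between a CD1d cysteine and the ligand's α-fluorocarbonyl group.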

[2] = molecular target: T1, Antigen-presenting glycoprotein CD1d (Mus musculus); test: Binding affinity to CD1d in C57BL/6 mouse HMNC cells assessed as iNKT cells stimulation by measuring increase in ratio of IL-4 to IFNgamma (IL-4/IFNgamma) level at 25 nM incubated for 72 hrs by ELISA; type: cell-based
[3] = molecular target: T1, Antigen-presenting glycoprotein CD1d (Mus musculus); test: Binding affinity to CD1d in C57BL/6 mouse HMNC cells assessed as iNKT cells stimulation by measuring increase in IL-2 production at 25 nM incubated for 72 hrs by ELISA; type: cell-based
Outline: (§2)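 Primary murine hepatic mononuclear cells (HMNCs), which contain iNKT cells, were incubated with each glycolipid at 25 nM for 72 h. Cytokines released into the medium were quantified by ELISA, with α-GalCer as positive control.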

[4] = molecular target: T1, Antigen-presenting glycoprotein CD1d (Mus musculus); test: Binding affinity to CD1d in C57BL/6 mouse HMNC cells assessed as iNKT cells stimulation by measuring increase in Th2-type cytokine, IL-4 production at 25 nM incubated for 72 hrs by ELISA; type: cell-based; outline: as §2
[5] = molecular target: T1, Antigen-presenting glycoprotein CD1d (Mus musculus); test: Binding affinity to CD1d in C57BL/6 mouse HMNC cells assessed as iNKT cells stimulation by measuring Th1-type cytokine, IFNgamma production at 25 nM incubated for 72 hrs by ELISA; type: cell-based; outline: as §2
[6] = molecular target: T1, Antigen-presenting glycoprotein CD1d (Mus musculus); test: Covalent binding affinity to mouse CD1d at 10 equivalent incubated for 3 hrs by coomassie blue staining based SDS-PAGE analysis; type: protein assay
Outline: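 CD1d protein was incubated with each ligand under several reported or modified conditions. Samples were then denatured and resolved by SDS-PAGE. Gels were stained with Coomassie blue to look for covalent CD1d–ligand adduct bands alongside intact protein.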

[7] = molecular target: T1, Antigen-presenting glycoprotein CD1d (Mus musculus); test: Covalent binding affinity to mouse CD1d at 5 equivalent incubated in DBPS buffer with tween 20 for 3 hrs by MALDI-TOF analysis; type: protein assay; outline: as §1
[8] = molecular target: T1, Antigen-presenting glycoprotein CD1d (Mus musculus); test: Binding affinity to CD1d in C57BL/6 mouse HMNC cells assessed as iNKT cells stimulation by measuring increase in IL17 production at 25 nM incubated for 72 hrs by ELISA; type: cell-based; outline: as §2
[9] = molecular target: T1, Antigen-presenting glycoprotein CD1d (Mus musculus); test: Covalent binding affinity to mouse CD1d at 14.6 equivalent incubated in tris buffer without tween 20 at pH 7.5 to 8 for 16 hrs by MALDI-TOF MS analysis; type: protein assay; outline: as §1
[10] = molecular target: T1, Antigen-presenting glycoprotein CD1d (Mus musculus); test: Covalent binding affinity to mouse CD1d at 14.6 equivalent incubated in tris buffer with tween 20 at pH 7.5 to 8 for 16 hrs by MALDI-TOF MS analysis; type: protein assay; outline: as §1

**Q.** Which Activity [1] does the source give for `CCCCCCCCCCCCCC[C@@H](O)[C@@H](O)[C@H](CO[C@H]1O[C@H](CO)[C@H](O)[C@H](O)[C@H]1O)NC(=O)CCCCCCCCCCCCCCCCCC(=O)CF` here?
**A.** inactive

**Q.** And the Activity [2]?
**A.** Active

**Q.** And the Activity [3]?
**A.** Active

**Q.** And the Activity [4]?
**A.** Active

**Q.** What about the Activity [5] of the same molecule?
**A.** inactive

**Q.** And the Activity [6]?
**A.** inactive

**Q.** And the Activity [7]?
**A.** inactive

**Q.** With `CCCCCCCCCCCCCC[C@@H](O)[C@@H](O)[C@H](CO[C@H]1O[C@H](CO)[C@H](O)[C@H](O)[C@H]1O)NC(=O)CCCCCCCCCCCCCCCCCCC(=O)CF` as the molecule, how does the Activity [1] read?
**A.** inactive

**Q.** What about the Activity [2] of the same molecule?
**A.** Active

**Q.** And the Activity [8]?
**A.** Active

**Q.** And the Activity [3]?
**A.** Active

**Q.** What about the Activity [4] of the same molecule?
**A.** Active

**Q.** What about the Activity [5] of the same molecule?
**A.** inactive

**Q.** And the Activity [6]?
**A.** inactive

**Q.** What about the Activity [7] of the same molecule?
**A.** inactive

**Q.** For `CCCCCCCCCCCCCC[C@@H](O)[C@@H](O)[C@H](CO[C@H]1O[C@H](CO)[C@H](O)[C@H](O)[C@H]1O)NC(=O)CCCCCCCCCCCCCCCCCCCC(=O)CF`, which Activity [1] is on record?
**A.** inactive

**Q.** And the Activity [2]?
**A.** Active

**Q.** What about the Activity [8] of the same molecule?
**A.** Active

**Q.** What about the Activity [3] of the same molecule?
**A.** Active

**Q.** What about the Activity [4] of the same molecule?
**A.** Active

**Q.** And the Activity [5]?
**A.** inactive

**Q.** What about the Activity [6] of the same molecule?
**A.** inactive

**Q.** And the Activity [7]?
**A.** inactive

**Q.** With `CCCCCCCCCCCCCCCCCCCCCCCC(=O)N[C@@H](CO[C@H]1O[C@H](CO)[C@H](O)[C@H](O)[C@H]1O)[C@H](O)[C@H](O)CCCCC` as the molecule, how does the Activity [2] read?
**A.** Active

**Q.** And the Activity [4]?
**A.** inactive

**Q.** What about the Activity [5] of the same molecule?
**A.** inactive

**Q.** `CCCCCCCCCCCCCC[C@@H](O)[C@@H](O)[C@H](CO[C@H]1O[C@H](CO)[C@H](O)[C@H](O)[C@H]1O)NC(=O)CCCCCCCCCCCCCCCCC(=O)CF` was tested. Which Activity [1] did it give?
**A.** inactive

**Q.** And the Activity [3]?
**A.** Active

**Q.** And the Activity [4]?
**A.** Active

**Q.** What about the Activity [5] of the same molecule?
**A.** inactive

**Q.** What about the Activity [6] of the same molecule?
**A.** inactive

**Q.** What about the Activity [7] of the same molecule?
**A.** inactive

**Q.** With `CCCCCCCCCCCCCCCCCCCCCCCCCC(=O)N[C@@H](CO[C@H]1O[C@H](CO)[C@H](O)[C@H](O)[C@H]1O)[C@H](O)[C@H](O)CCCCCCCCCCCCCC` as the molecule, how does the Activity [8] read?
**A.** Active

**Q.** What about the Activity [3] of the same molecule?
**A.** Active

**Q.** And the Activity [4]?
**A.** Active

**Q.** `CCCCCCCCCCCCCC[C@@H](O)[C@@H](O)[C@H](CO[C@H]1O[C@H](CO)[C@H](O)[C@H](O)[C@H]1O)NC(=O)CCCCCCCCCCCCCCCCCCCCC(=O)CF` was tested. Which Activity [1] did it give?
**A.** inactive

**Q.** And the Activity [9]?
**A.** inactive

**Q.** What about the Activity [2] of the same molecule?
**A.** Active

**Q.** What about the Activity [8] of the same molecule?
**A.** Active

**Q.** What about the Activity [3] of the same molecule?
**A.** Active

**Q.** And the Activity [4]?
**A.** Active

**Q.** What about the Activity [5] of the same molecule?
**A.** inactive

**Q.** And the Activity [10]?
**A.** inactive

**Q.** What about the Activity [6] of the same molecule?
**A.** inactive

**Q.** What about the Activity [7] of the same molecule?
**A.** inactive
